# Results pooled from the literature.
# Target: Serine/threonine-protein kinase haspin (HASPIN, Homo sapiens, UniProt Q8TF76)
# Residues used in one study (Q8TF76 1-798): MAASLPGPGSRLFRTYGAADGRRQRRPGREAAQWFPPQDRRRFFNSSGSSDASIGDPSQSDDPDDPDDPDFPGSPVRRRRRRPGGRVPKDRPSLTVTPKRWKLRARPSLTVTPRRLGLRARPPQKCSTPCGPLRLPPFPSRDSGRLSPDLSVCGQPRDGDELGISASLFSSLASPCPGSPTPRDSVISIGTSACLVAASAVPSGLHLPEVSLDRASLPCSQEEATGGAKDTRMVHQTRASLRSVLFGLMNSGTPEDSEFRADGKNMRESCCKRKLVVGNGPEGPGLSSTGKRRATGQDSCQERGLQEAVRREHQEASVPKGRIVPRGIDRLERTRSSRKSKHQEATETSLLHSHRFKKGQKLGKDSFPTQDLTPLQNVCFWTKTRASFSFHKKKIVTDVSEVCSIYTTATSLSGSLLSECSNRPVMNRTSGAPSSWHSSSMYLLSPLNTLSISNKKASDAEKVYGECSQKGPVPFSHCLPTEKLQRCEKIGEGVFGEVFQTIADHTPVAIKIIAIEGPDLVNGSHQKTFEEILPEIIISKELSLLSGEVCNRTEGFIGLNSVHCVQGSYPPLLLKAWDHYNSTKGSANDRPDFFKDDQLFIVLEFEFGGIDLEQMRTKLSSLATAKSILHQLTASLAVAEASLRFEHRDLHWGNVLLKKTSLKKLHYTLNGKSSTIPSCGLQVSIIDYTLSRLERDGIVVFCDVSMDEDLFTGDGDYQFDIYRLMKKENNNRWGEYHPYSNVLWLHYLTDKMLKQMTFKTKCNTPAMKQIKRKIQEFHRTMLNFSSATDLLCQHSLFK
Structure (SMILES),test,conditions,quantity,value
Nc1ncc(-c2nc(N3CCOCC3)nc(N3CCOCC3)n2)c(C(F)F)n1,"binding, competition with immobilised ligand",10 µM,remaining binding,71%
Cn1cc(-c2cc(F)cc(N3CCn4c(cc5c4CCCC5)C3=O)c2CO)cc(Nc2ccc(N3CCN(C4COC4)CC3)cn2)c1=O,"enzyme activity, inhibitor",0.1 µM,inhibition,8%
O=c1[nH]c2ccccc2n1C1CCN(Cc2ccc(-c3[nH]c4cc5ncnc5cc4nc3-c3ccccc3)cc2)CC1,cell-free assay,0.5 µM,remaining signal,106%
C#Cc1n[nH]c2c(-c3cn([C@@H](C)c4ccccc4)c(=O)[nH]c3=O)cc(F)cc12,"enzyme activity, inhibitor",0.1 µM,inhibition,-5.9%
COc1ncccc1-c1cnn2ccc(N3CCN(C(=O)OC(C)C)CC3)nc12,"binding, competition with immobilised ligand",1 µM,remaining binding,80%
C#Cc1n[nH]c2c(-c3cn(C(C)c4ccccn4)c(=O)[nH]c3=O)cc(F)cc12 (stereo not shown),"enzyme activity, inhibitor",1 µM,inhibition,18.9%
N#CC1(c2ccccn2)CCN(Cc2cc(C(=O)O)c(=O)n3ccccc23)CC1,"cell-free assay, competition with immobilised ligand",1 µM,remaining binding,100%
CC(C)(C)c1cc(C=C(C#N)C#N)cc(Br)c1O,"enzyme activity, inhibitor",0.5 µM,remaining activity,67.2%
Cn1cncc1[C@](O)(COc1ccc(C#N)cc1-c1ccc(OC(F)(F)F)cc1)c1ccc(C#N)cc1,"cell-free assay, competition with immobilised ligand",1 µM,remaining binding,100%
Cn1cc(-c2cccc(N3CCc4c(sc5c4CC(C)(C)C5)C3=O)c2CO)cc(Nc2ccncn2)c1=O,"enzyme activity, inhibitor",1 µM,inhibition,-1%
